Measured values reported in ChEMBL document CHEMBL1135406, “Distribution of furamidine analogues in tumor cells: influence of the number of positive charges” (J Med Chem, 2002).

tested on: B16; experiment: Drug concentration required to inhibit B16 cell growth by 50% after 72 hours of incubation; format: functional, cell-based; details: Mus musculus, B16, 72 h
Method in brief: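 B16 murine melanoma cells grown in DMEM-glutaMAX with 10% FBS, penicillin and streptomycin, 37 °C, 5% CO2; harvested by trypsinization and plated 20 h before dosing. 2 × 10⁴ exponentially growing cells per well exposed to a range of drug concentrations for 72 h at 37 °C; MTS added for a further 3 h; absorbance read at 492 nm; IC50 = 50% growth inhibition.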

SMILES	IC50
CN(C)CCC/N=C(\N)c1ccc(-c2ccc(-c3ccc(/C(N)=N/CCCN(C)C)cc3)o2)cc1	2.5 µM
N=C(N)c1ccc(-c2ccc(-c3nc4ccccc4[nH]3)o2)cc1	51.4 µM
c1cc(-c2ccc(-c3ccc(C4=NCCN4)cc3)o2)ccc1C1=NCCN1	1.1 µM
COc1ccc(-c2ccc(-c3ccc(C4=NCCN4)cc3)o2)cc1	1.7 µM
COc1ccc(-c2ccc(-c3ccc(C(=N)N)cc3)o2)cc1	3.5 µM
N=C(N)c1ccc2[nH]c(-c3ccc(-c4ccc(N)cc4)o3)nc2c1	> 100 µM
c1ccc2[nH]c(-c3ccc(-c4ccc(C5=NCCN5)cc4)o3)nc2c1	8.6 µM
CN(C)CCCC(=O)Nc1ccc(-c2ccc(-c3ccc(NC(=O)CCCN(C)C)cc3)o2)cc1	2.3 µM
N=C(N)c1ccc(-c2ccc(-c3nc4cc(C(=N)N)ccc4[nH]3)o2)cc1	43.2 µM
CN(C)CCC/N=C(\N)c1ccc(-c2ccc(-c3nc4cc(/C(N)=N/CCCN(C)C)ccc4[nH]3)o2)cc1	> 100 µM
N=C(N)c1ccc(-c2ccc(-c3ccc(C(=N)N)cc3)o2)cc1 [FURAMIDINE]	9.2 µM
